According to ChEMBL document CHEMBL4196022, “Alkynyl-containing phenylthiazoles: Systemically active antibacterial agents effective against methicillin-resistant Staphylococcus aureus (MRSA)” (Eur J Med Chem, 2018):
In brackets after ≈: the same amount, converted by molar mass. Activity calls are given as the source filed them. No cut-off for these calls is given here.

How the values were obtained:
[1] = Terminal phase volume of distribution in Sprague-Dawley rat at 2 uM administered as single iv bolus dose by LC-MS/MS analysis; type: ADME, organism-based; settings: in vivo, read-out: Vbeta
In short: (§1)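 Male naïve Sprague-Dawley rats (three animals) received an IV bolus of a 2 μM solution. EDTA-K2 blood was sampled over 12 h post dose. Plasma was protein-precipitated with acetonitrile and quantified by LC/MS/MS. Parameters came from two-compartmental pharmacokinetic analysis.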

[2] = test system: Staphylococcus aureus; experiment: Antibacterial activity against methicillin-resistant Staphylococcus aureus NRS123 (USA400) infected in mouse J774 cells at 8 ug/ml after 24 hrs; type: functional, organism-based
In short: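 J774 macrophages grown in DMEM with 10% FBS at 37 °C, 5% CO2. Infected with USA400 at MOI ~100:1 for 1 h, then washed with gentamicin 50 μg/mL. Treated in triplicate wells for 24 h, washed with gentamicin again and lysed with 0.1% Triton X-100. Lysate plated on tryptic soy agar for 18–22 h; CFU/mL counted.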

[3] = test system: Staphylococcus aureus; experiment: Ratio of MBC to MIC for vancomycin-resistant Staphylococcus aureus VRS11a; type: functional
In short: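 MBC/MIC ratio. […] MBC by plating no-growth wells onto tryptic soy agar at 37 °C for at least 18 h; taken as the concentration giving 99.9% growth inhibition.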

[4] = test system: Staphylococcus aureus; experiment: Antibacterial activity against methicillin-resistant Staphylococcus aureus USA300 after 20 hrs by broth microdilution assay; type: functional; settings: USA300, 20 h
In short: (§2)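 Broth microdilution per CLSI in cation-adjusted Mueller Hinton broth. Compounds serially diluted, in triplicate. Incubation at 37 °C for at least 20 hours. MIC taken as the lowest concentration with no visible bacterial growth.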

[5] = molecular target: T1, Undecaprenyl-diphosphatase (Escherichia coli (strain K12), UniProt P60932); experiment: Inhibition of Escherichia coli UPPP expressed in Escherichia coli C41(DE3) using FPP as substrate preincubated for 15 mins followed by substrate addition measured after 20 mins by malachite green assay
T1 sequence (P60932 whole entry): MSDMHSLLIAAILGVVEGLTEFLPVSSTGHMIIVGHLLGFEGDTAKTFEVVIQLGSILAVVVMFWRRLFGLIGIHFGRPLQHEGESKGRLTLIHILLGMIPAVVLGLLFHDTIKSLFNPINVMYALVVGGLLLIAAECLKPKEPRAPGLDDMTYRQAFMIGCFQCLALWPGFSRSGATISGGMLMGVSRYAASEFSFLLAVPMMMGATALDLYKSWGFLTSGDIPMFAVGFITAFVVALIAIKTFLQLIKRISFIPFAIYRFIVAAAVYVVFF

[6] = test system: Staphylococcus aureus; experiment: Antibacterial activity against methicillin-resistant Staphylococcus aureus NRS107 after 20 hrs by broth microdilution assay; type: functional; settings: NRS107, 20 h; in short: as §2
[7] = molecular target: T2, Ditrans,polycis-undecaprenyl-diphosphate synthase ((2E,6E)-farnesyl-diphosphate specific) (Escherichia coli (strain K12), UniProt P60472); experiment: Inhibition of Escherichia coli UPPS using IPP and FPP as substrate preincubated for 30 mins followed by substrate addition measured after 20 mins by malachite green phosphate assay
T2 sequence (P60472 whole entry): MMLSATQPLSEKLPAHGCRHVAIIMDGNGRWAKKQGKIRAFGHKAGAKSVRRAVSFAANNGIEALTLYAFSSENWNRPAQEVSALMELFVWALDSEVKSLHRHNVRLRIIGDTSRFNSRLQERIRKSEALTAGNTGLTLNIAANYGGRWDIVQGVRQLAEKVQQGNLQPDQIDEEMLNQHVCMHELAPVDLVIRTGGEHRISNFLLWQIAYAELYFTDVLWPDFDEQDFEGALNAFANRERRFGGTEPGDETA

[8] = Apparent permeability from apical to basolateral side in human Caco2 cells at 10 uM after 60 mins by LC-MS/MS analysis; type: ADME, cell-based; settings: caco-2, 1 h
In short: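 Caco-2 monolayers were seeded at 1 × 10^5 cells/cm2 and differentiated for three weeks. Test article was at 10 μM (1% DMSO) in HBSS-MES pH 6.5 or HBSS-HEPES pH 7.4 and added to the donor side. Incubation ran 60 min (A→B) or 40 min (B→A), and receiver buffer was analysed by LC/MS/MS. Lucifer yellow and fluorescein checked monolayer integrity. Efflux ratio = Papp(B→A)/Papp(A→B).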

[9] = test system: Staphylococcus aureus; experiment: Antibacterial activity against vancomycin-resistant Staphylococcus aureus VRS11a after 20 hrs by broth microdilution assay; type: functional; in short: as §2
[10] = test system: Rattus norvegicus; experiment: Half life in Sprague-Dawley rat at 2 uM administered as single iv bolus dose by LC-MS/MS analysis; type: ADME, organism-based; settings: in vivo; in short: as §1
[11] = test system: Staphylococcus aureus; experiment: Antibacterial activity against vancomycin-resistant Staphylococcus aureus VRS10 after 20 hrs by broth microdilution assay; type: functional; settings: VRS10, 20 h; in short: as §2
[12] = test system: Staphylococcus aureus; experiment: Antibacterial activity against methicillin-resistant Staphylococcus aureus NRS119 after 20 hrs by broth microdilution assay; type: functional; settings: NRS119, 20 h; in short: as §2
[13] = test system: Staphylococcus aureus; experiment: Bactericidal activity against methicillin resistant Staphylococcus aureus NRS123 (USA400) up to 18 hrs by broth microdilution assay; type: functional; settings: read-out: MBC99.9
[14] = test system: Staphylococcus aureus; experiment: Antibacterial activity against vancomycin-resistant Staphylococcus aureus VRS12 after 20 hrs by broth microdilution assay; type: functional; settings: VRS12, 20 h; in short: as §2
[15] = test system: J774; experiment: Cytotoxicity against mouse J774 cells assessed as reduction in cell viability up to 8 ug/ml after 24 hrs by MTS assay; type: cell-based; settings: j774, 24 h
In short: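 J774 murine macrophages were grown in DMEM with 10% FBS at 37 °C, 5% CO2. Compounds were tested at 8, 16 and 32 μg/mL in triplicate for 24 h, with a DMSO-matched control. MTS was added for 4 h and absorbance read at 490 nm. Viability is given as % of DMSO control (mean ± SD); Student t-test with Holm-Sidak test.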

[16] = test system: Staphylococcus aureus; experiment: Antibacterial activity against methicillin-resistant Staphylococcus aureus USA300 in Balb/c mouse skin infection model assessed as reduction in bacterial burden in wounded skin area at 2% administered topically twice daily for 5 consecutive days measured 12 hrs post last dose relative to control; type: functional; design: scale not given: the % may be the effect or the level left
In short: (§3)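 Female Balb/c mice, 8 weeks old, n=5 per group. Intradermal injection of 40 μL of 1.32×10^9 CFU/mL USA300; a wound formed by ~66 h. Treated topically with a 2% suspension in petroleum jelly twice daily for 5 days; the vehicle group served as control. Wounds excised 12 h after the last dose, homogenized in PBS and plated on mannitol salt agar; sites also observed for redness and swelling.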

[17] = test system: Mus musculus; experiment: Toxicity in wounded skin area of Balb/c mouse infected with methicillin-resistant Staphylococcus aureus USA300 at 2% administered topically twice daily for 5 consecutive days measured 12 hrs post last dose; type: organism-based; settings: in vivo, topical_or_ocular; in short: as §3

In the case of `C/C(=N\NC(=N)N)c1sc(-c2ccc(C#CC3CC3)cc2)nc1C`, the Vd at 2 µM [1] is reported as 18.5 L, the Activity [2] is reported as “inactive” and the Ratio [3] is reported as “<=3”. The MIC [4] was 2 mg/L (≈ 5.93 µM), the IC50 [5] was 8.1 µM and the MIC [6] was 2 mg/L (≈ 5.93 µM). The IC50 [7] was 38 µM, the Papp [8] was 0.5 nm/s and the MIC [9] was 2 mg/L (≈ 5.93 µM). For the same compound, the t1/2 [10] was 4.43 h, the MIC [11] was 2 mg/L (≈ 5.93 µM) and the MIC [12] was 2 mg/L (≈ 5.93 µM). For the same compound, the MBC [13] was 2 mg/L (≈ 5.93 µM), the MIC [14] was 2 mg/L (≈ 5.93 µM) and the Activity [15] was “Non-Toxic”. The Activity [16] was 73% and the Activity [17] was “Non-Toxic”.
